We go through 26 compounds from ChEMBL document CHEMBL1135395, “Design and synthesis of potent nonpeptidic farnesyltransferase inhibitors based on a terphenyl scaffold” (J Med Chem, 2002).

Assay [1] deals with Geranylgeranyl transferase type I (Homo sapiens, UniProt P49354+P53609). Briefly: Inhibition of partially purified Geranylgeranyl transferase type I (GGTase-I) from human Burkitt lymphoma (Daudi) cells. In outline: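 Partially purified enzyme from Daudi cells was incubated with [3H]GGPP and recombinant H-Ras-CVLL at a range of inhibitor concentrations for 30 min at 37 °C. The reaction was stopped and filtered on glass fiber filters to separate free from Ras-bound label.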

The target of assay [2] is Protein farnesyltransferase (Homo sapiens, UniProt P49354+P49356). Briefly: Inhibition of farnesyltransferase from human Burkitt lymphoma (Daudi) cells. The method in brief: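 Partially purified enzyme from Daudi cells was incubated with [3H]FPP and recombinant H-Ras-CVLS at a range of inhibitor concentrations for 30 min at 37 °C. IC50 was determined.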

Bounds are passed on as bounds.

Take `O=C(O)c1cccc(-c2ccc(NCc3ccc(S)cc3)cc2-c2ccccc2)c1`: the IC50 in assay [1] and in assay [2] was above 10 µM each time.

`Cc1cccc(-c2ccc(NC[C@@H](N)CS)cc2)c1`: the figures for the IC50 in assay [1] and in assay [2] were above 100 µM and 0.77 µM, respectively.

Turning to `COC(=O)c1cccc(-c2ccc(NCc3cncn3Cc3ccc(C#N)cc3)cc2-c2ccccc2)c1`, the IC50 in assay [1] came out at 6.9 µM; in assay [2] it was 0.38 µM.

As to `COC(=O)c1cccc(-c2ccc(NCc3cccc(S)c3)cc2-c2ccccc2)c1`, the IC50 in assay [1] and in assay [2] was above 10 µM in each case.

Turning to `COC(=O)c1cccc(-c2ccc(NCc3ccccc3S)cc2-c2ccccc2)c1`, the IC50 in assay [1] and in assay [2] was above 10 µM in each case.

On to `COC(=O)c1cccc(-c2ccc(NCc3cncn3Cc3ccc([N+](=O)[O-])cc3)cc2-c2ccccc2)c1`, for which the 50% inhibitory concentration (IC50) came to 5.9 µM in assay [1] and 0.31 µM in assay [2].

Turning to `O=C(O)c1cccc(-c2ccc(NCc3cccc(S)c3)cc2-c2ccccc2)c1`, the IC50 in assay [1] and in assay [2] was above 10 µM throughout.

As for `Nc1ccc(Cn2cncc2CNc2ccc(-c3cccc(C(=O)O)c3)c(-c3ccccc3)c2)cc1`, the IC50 in assay [1] amounted to 7 µM.

In the case of `COc1cc(NC[C@@H](N)CS)ccc1-c1cccc(C(=O)O)c1`, the IC50 in assay [1] was determined as 35 µM; in assay [2], 0.037 µM.

For the compound `COC(=O)c1cccc(-c2ccc(NCc3cncn3Cc3ccc(N)cc3)cc2-c2ccccc2)c1`, the figures for the IC50 in assay [1] and in assay [2] were above 10 µM and 5.6 µM, respectively.

Regarding `N[C@@H](CS)CNc1ccc(-c2cccc(C(=O)O)c2)cc1`, the IC50 in assay [1] was 90 µM; in assay [2], 0.15 µM.

Regarding `COC(=O)c1cccc(-c2ccc(NC[C@@H](N)CS)cc2)c1`, the IC50 amounted to 100 µM in assay [1] and 0.93 µM in assay [2].

For `COC(=O)c1cccc(-c2ccc(NCc3ccc(S)cc3)cc2-c2ccccc2)c1`, the IC50 in assay [1] and in assay [2] was above 10 µM in each case.

`CSCC[C@H](NC(=O)c1ccc(NC[C@@H](N)CS)cc1)C(=O)O` came in with an IC50 in assay [2] of 0.15 µM.

As to `O=C(CCS)Nc1ccc(-c2cccc(C(=O)O)c2)c(-c2ccccc2)c1`, the IC50 is above 10 µM in assay [1] and 3.8 µM in assay [2].

Regarding `O=C(O)c1cccc(-c2ccc(NC(=O)c3cccc(S)c3)cc2-c2ccccc2)c1`, the IC50 in assay [1] and in assay [2] was above 10 µM each time.

As to `N#Cc1ccc(Cn2cncc2CNc2ccc(-c3cccc(C(=O)O)c3)c(-c3ccccc3)c2)cc1`, the IC50 amounted to 4.4 µM in assay [1] and 0.43 µM in assay [2].

As for `O=C(O)c1cccc(-c2ccc(NCc3cncn3Cc3ccc([N+](=O)[O-])cc3)cc2-c2ccccc2)c1`, the results for the IC50 in assay [1] and in assay [2] were 3.9 µM and 0.45 µM, respectively.

Regarding `N[C@@H](CS)CNc1ccc(-c2cccc(C(=O)O)c2)c(-c2ccccc2)c1`, the IC50 came to 0.64 µM in assay [1] and 0.02 µM in assay [2].

Take `COC(=O)c1cccc(-c2ccc(NC(=O)c3cccc(S)c3)cc2-c2ccccc2)c1`: the IC50 in assay [1] and in assay [2] was above 10 µM throughout.

As for `N[C@@H](CS)CNc1ccc(-c2ccccc2)cc1`, the IC50 in assay [1] is above 100 µM; in assay [2], 1.2 µM.

Turning to `N[C@@H](CS)CNc1ccc(-c2cccc(C3N=NN=N3)c2)cc1`, the IC50 was determined as 4.4 µM in assay [1] and 0.03 µM in assay [2].

Turning to `COC(=O)c1cccc(-c2ccc(NC(=O)CCS)cc2-c2ccccc2)c1`, the IC50 in assay [1] and in assay [2] was above 10 µM in each case.

For the compound `O=C(O)c1cccc(-c2ccc(NCc3cnc[nH]3)cc2-c2ccccc2)c1`, the IC50 in assay [1] stood at 5 µM; in assay [2] it was 2.3 µM.

With `COC(=O)c1cccc(-c2ccc(NCc3c[nH]cn3)cc2-c2ccccc2)c1`, the IC50 in assay [1] and in assay [2] was above 10 µM in each case.

As to `CCCOc1cc(NC[C@@H](N)CS)ccc1-c1cccc(C(=O)O)c1`, the IC50 came out at 2.4 µM in assay [1] and 0.041 µM in assay [2].
